In ChEMBL document CHEMBL2346593, “Novel adamantyl cannabinoids as CB1 receptor probes” (J Med Chem, 2013):
Activity calls are given as the source filed them.

Tested on: not listed separately
Assay: Selectivity ratio of Ki for mouse CB2 receptor to Ki for rat CB1 receptor
Details: not given

Row | SMILES | Ratio Ki
1 | CC1(C)Oc2cc(C34CC5CC(CC(C5)C3)C4)cc(O)c2[C@@H]2C[C@@H](CC=O)CC[C@H]21 | 0.5
2 | Cc1ccc2c(c1)-c1c(O)cc(C34CC5CC(CC(C5)C3)C4)cc1OC2(C)C | 0.7
3 | CC1(C)Oc2cc(C34CC5CC(CC(C5)C3)C4)cc(O)c2[C@@H]2C[C@H](CI)CC[C@H]21 | 1.4
4 | CC1(C)Oc2cc(C34CC5CC(CC(C5)C3)C4)cc(O)c2-c2cc(CO)ccc21 | 15.4
5 | CC1(C)Oc2cc(C34CC5CC(CC(C5)C3)C4)cc(O)c2-c2cc(O)ccc21 | 2.8
6 | COc1ccc2c(c1)-c1c(O)cc(C34CC5CC(CC(C5)C3)C4)cc1OC2(C)C | 1.9
7 | CC1(C)Oc2cc(C34CC5CC(CC(C5)C3)C4)cc(O)c2[C@@H]2C[C@H](CO)CC[C@H]21 | 2.5

Tested on: Rattus norvegicus
Assay: Hypothermic effect in Sprague-Dawley rat assessed as decrease in core body temperature at 10 mg/kg
Type: functional
Details: not given
How it was run: (§1)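 Female Sprague-Dawley rats (n = 5–7/group), minimally restrained and isolated, each with a thermistor probe inserted 7 cm and taped to the tail. Two baselines were taken 15 min apart, then sc injection (20% ethanol/20% emulphor/60% saline diluted with saline, 1.0 mL/kg). Temperature was read every 30 min for 3 h, then hourly to 6 h, as change from mean baseline.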

Row | SMILES | Activity | T [°C]
8 | CC1=CC[C@@H]2[C@@H](C1)c1c(O)cc(C34CC5CC(CC(C5)C3)C4)cc1OC2(C)C | inactive | –
9 | CC1(C)Oc2cc(C34CC5CC(CC(C5)C3)C4)cc(O)c2-c2cc(CO)ccc21 | – | 4.1

Biological target: Cannabinoid receptor 1 (Rattus norvegicus, UniProt P20272)
Assay: Displacement of [3H]CP-55940 from rat CB1 receptor expressed in rat brain membrane by competitive binding assay
Type: cell membranes
Details: not given

Chain of Cannabinoid receptor 1 (Rattus norvegicus, UniProt P20272) (P20272 whole entry): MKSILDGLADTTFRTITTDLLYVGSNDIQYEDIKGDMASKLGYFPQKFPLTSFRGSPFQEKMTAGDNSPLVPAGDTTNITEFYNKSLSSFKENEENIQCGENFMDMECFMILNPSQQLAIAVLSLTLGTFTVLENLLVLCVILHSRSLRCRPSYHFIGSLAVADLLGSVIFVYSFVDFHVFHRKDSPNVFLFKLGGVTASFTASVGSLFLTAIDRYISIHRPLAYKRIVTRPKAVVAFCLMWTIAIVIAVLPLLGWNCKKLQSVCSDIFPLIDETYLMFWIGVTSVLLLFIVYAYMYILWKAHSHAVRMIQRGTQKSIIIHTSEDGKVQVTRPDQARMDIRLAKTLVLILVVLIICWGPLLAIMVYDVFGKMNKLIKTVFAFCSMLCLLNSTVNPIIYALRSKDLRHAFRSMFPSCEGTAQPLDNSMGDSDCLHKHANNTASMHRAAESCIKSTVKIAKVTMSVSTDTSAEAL

Row | SMILES | Ki [nM]
10 | CC1(C)Oc2cc(C34CC5CC(CC(C5)C3)C4)cc(O)c2[C@@H]2C[C@H](O)CC[C@H]21 | 23.9
11 | CC1(C)Oc2cc(C34CC5CC(CC(C5)C3)C4)cc(O)c2[C@@H]2C[C@@H](CC=O)CC[C@H]21 | 17.5
12 | Cc1ccc2c(c1)-c1c(O)cc(C34CC5CC(CC(C5)C3)C4)cc1OC2(C)C | 62
13 | CC1(C)Oc2cc(C34CC5CC(CC(C5)C3)C4)cc(O)c2[C@@H]2C[C@H](CI)CC[C@H]21 | 241
14 | CC1(C)Oc2cc(C34CC5CC(CC(C5)C3)C4)cc(O)c2-c2cc(CO)ccc21 | 2.1
15 | CC1(C)Oc2cc(C34CC5CC(CC(C5)C3)C4)cc(O)c2-c2cc(O)ccc21 | 88.6
16 | COc1ccc2c(c1)-c1c(O)cc(C34CC5CC(CC(C5)C3)C4)cc1OC2(C)C | 507
17 | CC1(C)Oc2cc(C34CC5CC(CC(C5)C3)C4)cc(O)c2[C@@H]2C[C@@H](O)CC[C@H]21 | 146
18 | CC1(C)Oc2cc(C34CC5CC(CC(C5)C3)C4)cc(O)c2[C@@H]2C[C@H](CO)CC[C@H]21 | 4.9

Tested on: Rattus norvegicus
Assay: Antinociceptive activity in Sprague-Dawley rat assessed as increase in tail-flick latency period at 0.1 to 10 mg/kg, sc after 6 hrs by tail-flick test
Type: functional, organism-based
Details: not given
How it was run: (§2)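 Female Sprague-Dawley rats (235–350 g; n = 5–7/group), retested at least 7 days apart. Compound was dissolved in 20% ethanol/20% emulphor/60% saline, diluted with saline, and given sc at 1.0 mL/kg. Radiant-heat tail-flick latency was measured over 6 h with a 6 s cutoff. %MPE = 100 × (test − baseline)/(6 − baseline). Dose-effect curves used each rat's maximum effect.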

Row | SMILES | Activity
19 | CC1=CC[C@@H]2[C@@H](C1)c1c(O)cc(C34CC5CC(CC(C5)C3)C4)cc1OC2(C)C | Active

Tested on: Rattus norvegicus
Assay: Hypothermic effect in Sprague-Dawley rat assessed as decrease in core body temperature at 1 mg/kg, sc measured over 6 hrs
Type: functional
Details: route subcutaneous
How it was run: as §1

Row | SMILES | T [°C]
20 | CC1(C)Oc2cc(C34CC5CC(CC(C5)C3)C4)cc(O)c2[C@@H]2C[C@H](CO)CC[C@H]21 | 6.4

Biological target: Cannabinoid receptor 1 (Homo sapiens, UniProt P21554)
Assay: Agonist activity at human CB1 receptor transfected in human U2OS cells assessed as beta-arrestin2-GFP aggregation after 40 mins
Type: cell-based
Details: not given

Chain of Cannabinoid receptor 1 (Homo sapiens, UniProt P21554) (P21554 whole entry): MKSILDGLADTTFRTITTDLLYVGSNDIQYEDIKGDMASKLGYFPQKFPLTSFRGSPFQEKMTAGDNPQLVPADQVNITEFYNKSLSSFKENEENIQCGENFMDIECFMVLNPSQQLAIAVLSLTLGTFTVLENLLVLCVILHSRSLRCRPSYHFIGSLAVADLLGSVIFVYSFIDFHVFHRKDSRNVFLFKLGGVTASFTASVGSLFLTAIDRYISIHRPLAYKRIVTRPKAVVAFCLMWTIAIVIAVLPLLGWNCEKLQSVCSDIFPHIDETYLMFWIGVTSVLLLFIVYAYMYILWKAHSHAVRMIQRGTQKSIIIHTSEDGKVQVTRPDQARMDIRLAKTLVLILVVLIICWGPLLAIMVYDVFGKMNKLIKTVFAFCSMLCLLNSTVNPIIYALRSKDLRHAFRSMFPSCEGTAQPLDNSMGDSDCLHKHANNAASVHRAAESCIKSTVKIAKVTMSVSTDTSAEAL

Row | SMILES | EC50 [nM]
21 | CC1=CC[C@@H]2[C@@H](C1)c1c(O)cc(C34CC5CC(CC(C5)C3)C4)cc1OC2(C)C | 1530
22 | CC1(C)Oc2cc(C34CC5CC(CC(C5)C3)C4)cc(O)c2-c2cc(CO)ccc21 | 450
23 | CC1(C)Oc2cc(C34CC5CC(CC(C5)C3)C4)cc(O)c2[C@@H]2C[C@H](CO)CC[C@H]21 | 96

Biological target: Cannabinoid receptor 2 (Mus musculus, UniProt P47936)
Assay: Displacement of [3H]CP-55940 from mouse CB2 receptor expressed in mouse spleen membrane by competitive binding assay
Type: cell membranes
Details: not given
How it was run: (§3)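 Competition-equilibrium binding against [3H]CP-55,940 in rat brain membranes (CB1), mouse spleen membranes (mCB2), or membranes of HEK293 cells expressing hCB2. IC50 was obtained by nonlinear regression and converted to Ki. Ki is the mean of three independent experiments, each run in duplicate.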

Chain of Cannabinoid receptor 2 (Mus musculus, UniProt P47936) (P47936 whole entry): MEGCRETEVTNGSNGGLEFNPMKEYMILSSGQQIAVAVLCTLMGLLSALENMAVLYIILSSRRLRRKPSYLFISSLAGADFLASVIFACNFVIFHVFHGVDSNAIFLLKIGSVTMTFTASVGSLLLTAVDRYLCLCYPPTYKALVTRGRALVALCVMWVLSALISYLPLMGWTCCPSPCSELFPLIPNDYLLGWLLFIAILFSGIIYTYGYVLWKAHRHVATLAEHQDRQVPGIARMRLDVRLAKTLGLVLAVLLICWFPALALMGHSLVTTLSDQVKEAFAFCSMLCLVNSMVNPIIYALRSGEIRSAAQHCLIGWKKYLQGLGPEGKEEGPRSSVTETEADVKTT

Row | SMILES | Ki [nM]
24 | CC1(C)Oc2cc(C34CC5CC(CC(C5)C3)C4)cc(O)c2[C@@H]2C[C@H](O)CC[C@H]21 | 39.4
25 | CC1(C)Oc2cc(C34CC5CC(CC(C5)C3)C4)cc(O)c2[C@@H]2CC(=O)CC[C@H]21 | 250
26 | CC1(C)Oc2cc(C34CC5CC(CC(C5)C3)C4)cc(O)c2[C@@H]2C[C@@H](CC=O)CC[C@H]21 | 8.1
27 | Cc1ccc2c(c1)-c1c(O)cc(C34CC5CC(CC(C5)C3)C4)cc1OC2(C)C | 42.2
28 | CC1(C)Oc2cc(C34CC5CC(CC(C5)C3)C4)cc(O)c2[C@@H]2C[C@H](CI)CC[C@H]21 | 346
29 | CC1(C)Oc2cc(C34CC5CC(CC(C5)C3)C4)cc(O)c2-c2cc(CO)ccc21 | 32.3
30 | CC1(C)Oc2cc(C34CC5CC(CC(C5)C3)C4)cc(O)c2-c2cc(O)ccc21 | 251
31 | COc1ccc2c(c1)-c1c(O)cc(C34CC5CC(CC(C5)C3)C4)cc1OC2(C)C | 950
32 | CC1(C)Oc2cc(C34CC5CC(CC(C5)C3)C4)cc(O)c2[C@@H]2C[C@@H](O)CC[C@H]21 | 255
33 | CC1(C)Oc2cc(C34CC5CC(CC(C5)C3)C4)cc(O)c2[C@@H]2C[C@H](CO)CC[C@H]21 | 12.1

Biological target: Cannabinoid receptor 2 (Homo sapiens, UniProt P34972)
Assay: Displacement of [3H]CP-55940 from human CB2 receptor expressed in HEK293 cell membrane by competitive binding assay
Type: cell membranes
Details: not given
How it was run: as §3

Chain of Cannabinoid receptor 2 (Homo sapiens, UniProt P34972) (P34972 whole entry): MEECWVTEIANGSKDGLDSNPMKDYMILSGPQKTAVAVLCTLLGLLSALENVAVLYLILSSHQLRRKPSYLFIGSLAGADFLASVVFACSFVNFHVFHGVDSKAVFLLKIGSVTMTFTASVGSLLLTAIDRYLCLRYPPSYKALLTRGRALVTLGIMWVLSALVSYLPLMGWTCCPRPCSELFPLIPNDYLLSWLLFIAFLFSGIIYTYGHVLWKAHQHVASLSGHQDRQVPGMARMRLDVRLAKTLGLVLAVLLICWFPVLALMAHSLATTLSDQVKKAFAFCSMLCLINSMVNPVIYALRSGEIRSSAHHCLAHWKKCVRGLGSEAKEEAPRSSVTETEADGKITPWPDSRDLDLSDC

Row | SMILES | Ki [nM]
34 | CC1(C)Oc2cc(C34CC5CC(CC(C5)C3)C4)cc(O)c2[C@@H]2C[C@H](O)CC[C@H]21 | 40.5
35 | CC1(C)Oc2cc(C34CC5CC(CC(C5)C3)C4)cc(O)c2[C@@H]2CC(=O)CC[C@H]21 | 338
36 | CC1(C)Oc2cc(C34CC5CC(CC(C5)C3)C4)cc(O)c2[C@@H]2C[C@@H](CC=O)CC[C@H]21 | 7.8
37 | Cc1ccc2c(c1)-c1c(O)cc(C34CC5CC(CC(C5)C3)C4)cc1OC2(C)C | 63.5
38 | CC1(C)Oc2cc(C34CC5CC(CC(C5)C3)C4)cc(O)c2[C@@H]2C[C@H](CI)CC[C@H]21 | 262
39 | CC1(C)Oc2cc(C34CC5CC(CC(C5)C3)C4)cc(O)c2-c2cc(CO)ccc21 | 46.7
40 | CC1(C)Oc2cc(C34CC5CC(CC(C5)C3)C4)cc(O)c2-c2cc(O)ccc21 | 551
41 | COc1ccc2c(c1)-c1c(O)cc(C34CC5CC(CC(C5)C3)C4)cc1OC2(C)C | 338
42 | CC1(C)Oc2cc(C34CC5CC(CC(C5)C3)C4)cc(O)c2[C@@H]2C[C@@H](O)CC[C@H]21 | 672
43 | CC1(C)Oc2cc(C34CC5CC(CC(C5)C3)C4)cc(O)c2[C@@H]2C[C@H](CO)CC[C@H]21 | 11.3

Tested on: Rattus norvegicus
Assay: Hypothermic effect in sc dosed Sprague-Dawley rat assessed as decrease in core body temperature after 60 mins to 6 hrs
Type: functional, organism-based
Details: not given
How it was run: as §1

Row | SMILES | Activity
44 | CC1(C)Oc2cc(C34CC5CC(CC(C5)C3)C4)cc(O)c2[C@@H]2C[C@H](CO)CC[C@H]21 | Dose-dependent effect

Tested on: Rattus norvegicus
Assay: Antinociceptive activity in Sprague-Dawley rat assessed as increase in tail-flick latency period at 0.1 to 10 mg/kg, sc after 60 to 120 mins by tail-flick test
Type: functional, organism-based
Details: not given
How it was run: as §2

Row | SMILES | Activity
45 | CC1=CC[C@@H]2[C@@H](C1)c1c(O)cc(C34CC5CC(CC(C5)C3)C4)cc1OC2(C)C | Active

Tested on: Rattus norvegicus
Assay: Antinociceptive activity in Sprague-Dawley rat assessed as increase in tail-flick latency period at 1 mg/kg, sc by tail-flick test
Type: functional, organism-based
Set-up: dose 1 mg/kg
Details: not given
How it was run: as §2

Row | SMILES | Activity
46 | CC1(C)Oc2cc(C34CC5CC(CC(C5)C3)C4)cc(O)c2[C@@H]2C[C@H](CO)CC[C@H]21 | Active

Tested on: not listed separately
Assay: Selectivity ratio of Ki for human CB2 receptor to Ki for rat CB1 receptor
Details: not given

Row | SMILES | Ratio Ki
47 | CC1(C)Oc2cc(C34CC5CC(CC(C5)C3)C4)cc(O)c2[C@@H]2C[C@@H](CC=O)CC[C@H]21 | 0.4
48 | Cc1ccc2c(c1)-c1c(O)cc(C34CC5CC(CC(C5)C3)C4)cc1OC2(C)C | 1
49 | CC1(C)Oc2cc(C34CC5CC(CC(C5)C3)C4)cc(O)c2[C@@H]2C[C@H](CI)CC[C@H]21 | 1.1
50 | CC1(C)Oc2cc(C34CC5CC(CC(C5)C3)C4)cc(O)c2-c2cc(CO)ccc21 | 22.2
51 | CC1(C)Oc2cc(C34CC5CC(CC(C5)C3)C4)cc(O)c2-c2cc(O)ccc21 | 6.2
52 | COc1ccc2c(c1)-c1c(O)cc(C34CC5CC(CC(C5)C3)C4)cc1OC2(C)C | 0.7
53 | CC1(C)Oc2cc(C34CC5CC(CC(C5)C3)C4)cc(O)c2[C@@H]2C[C@H](CO)CC[C@H]21 | 2.3
